Reference: ChEMBL document CHEMBL1124925, “Anticandidal properties of N3-(4-methoxyfumaroyl)-L-2,3-diaminopropanoic acid oligopeptides” (1990)
Converted amounts (≈) assume the structure as drawn. Non-standard residues stand in square brackets, D forms with d. Residues, ends and D or L forms follow the SMILES beside them. *: point of attachment. Fumaryl(OMe) = COC(=O)/C=C/C(=O)*; Dap = NC[C@H](N)C(=O)O

Experiments:
Candida albicans [1] = assay: Tested for its intracellular cleavage rate in Candida albicans ATCC 26278.; format: functional
Summary of the method: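 Cell-free extract came from cells grown overnight on Sabouraud medium at 30 °C with vigorous shaking. Cells were washed and extracted in 0.05 M phosphate buffer, pH 6.5; protein was measured by Lowry (Layne modification). Peptides at 200 μM in 0.005 M phosphate buffer were incubated with extract at 30 °C for 30 min. Samples were taken every 10 min and released amino acid was measured by Cd-ninhydrin.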

Candida albicans [2] = assay: In vitro antifungal activity against Candida albicans ATCC 26278.; format: functional
Summary of the method: (§1)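 MIC by serial dilution in liquid YNB medium containing sodium glutamate, inoculated at 10^4 cells/mL; growth read turbidimetrically at 660 nm after 24 h at 30 °C. Strains were 16 fresh clinical isolates collected at the Medical Academy of Gdansk plus standard strain ATCC 26278.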

Candida albicans [3] = assay: In vitro antifungal activity against 16 clinical strains of Candida albicans.; format: functional; summary of the method: as §1
Saccharomyces cerevisiae [4] = assay: In vitro antifungal activity against Saccharomyces cerevisiae ATCC 9763.; format: functional
Candida epidermidis [5] = assay: In vitro antifungal activity against Candida epidermidis OBS 6023.
Candida albicans [6] = assay: Tested for its rate of transport in Candida albicans ATCC 26278.; format: functional
Saccharomyces cerevisiae [7] = assay: Tested in vitro for antifungal activity against Saccharomyces cerevisiae ATCC 9763.; format: functional
Saccharomyces cerevisiae [8] = assay: In vitro for antifungal activity against Saccharomyces cerevisiae ATCC 9763.; format: functional
Candida epidermidis [9] = assay: In vitro antifungal activity against Candida epidermidis OBS 6023.; remark: listed apart in the source

SMILES | MIC (Candida albicans [2]) [µg/mL] | MIC (Candida albicans [3]) [µg/mL] | MIC (Saccharomyces cerevisiae [4]) [µg/mL] | MIC (Candida epidermidis [5]) [µg/mL] | MIC (Saccharomyces cerevisiae [7]) [µg/mL] | MIC (Saccharomyces cerevisiae [8]) [µg/mL] | MIC (Candida epidermidis [9]) [µg/mL] | Cleavage rate (Candida albicans [1]) [nM/min/mg] | Transport rate (Candida albicans [6]) [nM/min/mg]
COC(=O)/C=C/C(=O)NC[C@H](NC(=O)[C@H](N)CCSC)C(=O)N[C@H](CCSC)C(=O)O |  |  |  |  |  |  |  |  | 2
COC(=O)/C=C/C(=O)NC[C@H](NC(=O)[C@@H](CCSC)NC(=O)[C@@H](CCSC)NC(=O)[C@@H](N)CNC(=O)/C=C/C(=O)OC)C(=O)O |  |  |  |  |  |  |  |  | 1.2
COC(=O)/C=C/C(=O)NC[C@H](NC(=O)[C@H](C)NC(=O)[C@@H](N)CCSC)C(=O)O | 0.75 (≈ 1.79 µM) | 0.25 (≈ 0.597 µM) | 7.5 (≈ 17.9 µM) | 125 (≈ 299 µM) |  |  |  | 15.2 | 
COC(=O)/C=C/C(=O)NC[C@H](NC(=O)[C@H](C)N)C(=O)N[C@@H](C)C(=O)O | 0.75 (≈ 2.09 µM) | 0.25 (≈ 0.698 µM) | 37.5 (≈ 105 µM) | 80 (≈ 223 µM) |  |  |  | 5.4 | 0.9
COC(=O)/C=C/C(=O)NC[C@H](NC(=O)[C@H](CNC(=O)/C=C/C(=O)OC)NC(=O)[C@@H](N)CCSC)C(=O)O | 0.75 (≈ 1.37 µM) | 0.25 (≈ 0.458 µM) | 150 (≈ 275 µM) | 125 (≈ 229 µM) |  |  |  | 10 | 
COC(=O)/C=C/C(=O)NCC(N)C(=O)N[C@@H](CCSC)C(=O)N[C@@H](CNC(=O)/C=C/C(=O)OC)C(=O)O (some centres undefined) | 0.75 (≈ 1.37 µM) | 0.25 (≈ 0.458 µM) | 150 (≈ 275 µM) | 75 (≈ 137 µM) |  |  |  | 3 | 1.4
COC(=O)/C=C/C(=O)NC[C@H](NC(=O)[C@H](CCSC)NC(=O)[C@H](CCSC)NC(=O)[C@@H](N)CCSC)C(=O)O (H-MMM[Dap](Fumaryl(OMe))-OH) | 0.75 (≈ 1.23 µM) | 0.25 (≈ 0.41 µM) | 100 (≈ 164 µM) | 75 (≈ 123 µM) |  |  |  | 23.7 | 

More lines, in order of falling MIC (Candida albicans [2]), values ahead:

MIC (Candida albicans [2]) [µg/mL] | MIC (Candida albicans [3]) [µg/mL] | MIC (Saccharomyces cerevisiae [4]) [µg/mL] | MIC (Candida epidermidis [5]) [µg/mL] | MIC (Saccharomyces cerevisiae [7]) [µg/mL] | MIC (Saccharomyces cerevisiae [8]) [µg/mL] | MIC (Candida epidermidis [9]) [µg/mL] | SMILES | Cleavage rate (Candida albicans [1]) [nM/min/mg] | Transport rate (Candida albicans [6]) [nM/min/mg]
0.5 (≈ 0.675 µM) | 0.25 (≈ 0.337 µM) | 37.5 (≈ 50.6 µM) |  |  |  | 75 (≈ 101 µM) | COC(=O)/C=C/C(=O)NC[C@H](NC(=O)[C@H](CCSC)NC(=O)[C@H](CCSC)NC(=O)[C@H](CCSC)NC(=O)[C@@H](N)CCSC)C(=O)O (H-MMMM[Dap](Fumaryl(OMe))-OH) | 18.6 | 
0.3 (≈ 0.627 µM) | 0.15 (≈ 0.313 µM) | 50 (≈ 104 µM) | 110 (≈ 230 µM) |  |  |  | COC(=O)/C=C/C(=O)NC[C@H](NC(=O)[C@@H](N)CCSC)C(=O)N[C@@H](CCSC)C(=O)O | 4.8 | 
0.25 (≈ 0.522 µM) | 0.1 (≈ 0.209 µM) |  | 125 (≈ 261 µM) | 37.5 (≈ 78.4 µM) |  |  | COC(=O)/C=C/C(=O)NC[C@H](NC(=O)[C@H](CCSC)NC(=O)[C@@H](N)CCSC)C(=O)O | 4.9 | 
0.25 (≈ 0.597 µM) | 0.1 (≈ 0.239 µM) | 15 (≈ 35.8 µM) | 50 (≈ 119 µM) |  |  |  | COC(=O)/C=C/C(=O)NC[C@H](N)C(=O)N[C@@H](CCSC)C(=O)N[C@@H](C)C(=O)O | 4.9 | 
0.25 (≈ 0.369 µM) | 0.25 (≈ 0.369 µM) | 75 (≈ 111 µM) | 75 (≈ 111 µM) |  |  |  | COC(=O)/C=C/C(=O)NC[C@H](NC(=O)[C@H](CCSC)NC(=O)[C@H](CCSC)NC(=O)[C@@H](N)CNC(=O)/C=C/C(=O)OC)C(=O)O | 5.8 | 
0.125 (≈ 0.28 µM) | 0.05 (≈ 0.112 µM) | 7.5 (≈ 16.8 µM) | 130 (≈ 291 µM) |  |  |  | CCC[C@H](NC(=O)[C@@H](N)CCSC)C(=O)N[C@@H](CNC(=O)/C=C/C(=O)OC)C(=O)O | 17.3 | 
0.05 (≈ 0.121 µM) | 0.01 (≈ 0.0241 µM) |  | 125 (≈ 302 µM) |  | 50 (≈ 121 µM) |  | CCC[C@H](NC(=O)[C@H](CNC(=O)/C=C/C(=O)OC)NC(=O)[C@@H](N)CCC)C(=O)O | 8.9 | 2.9
0.025 (≈ 0.0564 µM) | 0.01 (≈ 0.0225 µM) |  | 125 (≈ 282 µM) |  |  |  | CCC[C@H](NC(=O)[C@@H](N)CCCCN)C(=O)N[C@@H](CNC(=O)/C=C/C(=O)OC)C(=O)O | 51 | 
